Assay results of several laboratories.
Lines come from different studies, so protocols differ.
CYP2C19: Cytochrome P450 2C19 (CYP2C19, Homo sapiens, UniProt P33261)
UGT1A4: UDP-glucuronosyltransferase 1A4 (UGT1A4, Homo sapiens, UniProt P22310)

N=C(N)N1CC=C(c2coc(C(=O)Nc3ccc(C4=CCN(C(=N)N)CC4)c(F)c3)c2)CC1 — CC50 (NIH3T3; cell growth or viability, MTS; 24 h): 68 µM
C=CC(=O)N1CC2CC(n3nc(-c4ccc(C(=O)Nc5ccccn5)cc4)c4c(N)ncnc43)CC2C1 (stereo not drawn) — Tmax (male Wistar rat, plasma; oral, 10 mg/kg): 2 h
N=C(N)NCc1ccc(NC(=O)c2ccc(C(=O)Nc3ccc(C4=CCN(C(=N)N)CC4)cc3)nc2)cc1 — CC50 (NIH3T3; cell growth or viability, MTS; 24 h): > 117 µM
COC(=O)C1CCN(C(=O)c2ccc(N(CCO)Cc3cnc4nc(N)nc(N)c4n3)cc2)CC1 — inhibition (CYP2C19; enzyme activity, inhibitor, luciferase; 10 µM): -24.5%
C[C@@H](Cn1ccc(-c2ccc(C#N)c(Cl)c2)n1)NC(=O)c1cc([C@@H](C)O)[nH]n1 — IC50 (UGT1A4; enzyme activity, inhibitor; human, liver microsomes): > 100 µM
C[C@@H]1C[C@H](c2ccc(Br)cc2)c2c(cc3ccccn23)C(=O)O1 (racemic) — CC50 (HFF-1; cell growth or viability, resazurin; 72 h): 0.92 µM
N=C(N)NCc1ccc(NC(=O)c2ccc(C(=O)Nc3ccc(C4=CCN(C(=N)N)CC4)cn3)cc2)cc1 — CC50 (NIH3T3; cell growth or viability, MTS; 24 h): 544 µM
[11CH3]Oc1cccc(CCc2cc(O)c(=O)[nH]n2)c1 — tracer uptake (ATP-dependent translocase ABCB1 (Abcb1a, Mus musculus, UniProt P21447); mouse, brain; 30 min): 0.23 %ID/g
CCOC(=O)C1CCCN1C(=O)c1ccc(NCc2cnc3nc(N)nc(N)c3n2)cc1 (stereo not drawn) — inhibition (CYP2C19; enzyme activity, inhibitor, luciferase; 10 µM): -16.2%
COc1cc2c3c(n(CCCN4CCOCC4)c(=O)c2cc1OC)-c1cc2c(cc1C3=O)OCO2 — Cmax (male beagle dog, plasma; intravenous, 10 mg/m², infusion): 106 ng/mL
CN(CCC(=O)O)C(=O)c1ccc2c(c1)CC[C@@H]1[C@@H]2CC[C@]2(C)C(c3cncc(F)c3)=CC[C@@H]12 — IC50 (UGT1A4; enzyme activity, inhibitor): > 30 µM
COC(=O)C1CCN(C(=O)c2ccc(NCc3cnc4nc(N)nc(N)c4n3)cn2)CC1 — inhibition (CYP2C19; enzyme activity, inhibitor, luciferase; 10 µM): -1.34%
